Published values pooled from the literature.
Compare with care: the assays were run in different laboratories.
Target: Serine/threonine-protein kinase LATS1 (LATS1, Homo sapiens, UniProt O95835)
Sequence (O95835 1-1130, as in one of the studies): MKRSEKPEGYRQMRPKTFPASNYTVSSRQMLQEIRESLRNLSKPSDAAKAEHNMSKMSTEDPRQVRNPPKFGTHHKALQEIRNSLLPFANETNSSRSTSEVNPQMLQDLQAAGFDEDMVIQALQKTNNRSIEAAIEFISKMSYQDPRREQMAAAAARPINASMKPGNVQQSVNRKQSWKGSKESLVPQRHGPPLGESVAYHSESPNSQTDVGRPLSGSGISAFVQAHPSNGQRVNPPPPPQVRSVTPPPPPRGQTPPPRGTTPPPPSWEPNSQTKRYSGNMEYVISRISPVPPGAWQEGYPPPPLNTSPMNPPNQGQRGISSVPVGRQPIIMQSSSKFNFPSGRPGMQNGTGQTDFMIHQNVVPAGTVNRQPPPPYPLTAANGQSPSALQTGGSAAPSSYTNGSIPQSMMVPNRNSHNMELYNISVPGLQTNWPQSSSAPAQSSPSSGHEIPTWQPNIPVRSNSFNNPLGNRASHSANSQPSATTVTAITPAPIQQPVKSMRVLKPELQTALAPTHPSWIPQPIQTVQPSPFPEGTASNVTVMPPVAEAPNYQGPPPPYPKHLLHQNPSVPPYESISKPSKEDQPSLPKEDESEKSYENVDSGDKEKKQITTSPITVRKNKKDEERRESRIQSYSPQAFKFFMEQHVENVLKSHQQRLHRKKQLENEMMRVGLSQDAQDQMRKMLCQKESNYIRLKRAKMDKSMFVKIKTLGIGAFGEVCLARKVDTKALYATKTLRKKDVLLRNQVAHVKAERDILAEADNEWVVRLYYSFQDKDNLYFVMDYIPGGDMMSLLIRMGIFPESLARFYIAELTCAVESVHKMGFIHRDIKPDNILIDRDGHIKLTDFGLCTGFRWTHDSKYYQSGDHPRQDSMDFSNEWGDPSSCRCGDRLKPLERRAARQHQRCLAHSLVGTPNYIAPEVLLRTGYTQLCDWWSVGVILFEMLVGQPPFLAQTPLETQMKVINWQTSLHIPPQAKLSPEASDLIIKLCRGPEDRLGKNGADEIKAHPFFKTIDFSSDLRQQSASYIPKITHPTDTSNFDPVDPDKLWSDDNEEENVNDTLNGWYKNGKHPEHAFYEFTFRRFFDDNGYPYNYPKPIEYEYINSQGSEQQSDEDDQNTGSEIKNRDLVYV

SMILES	assay	conditions	remaining binding
O=C(c1ccc(Nc2nccc(-c3cc4ccccc4s3)n2)cc1)N1CCC(N2CCCC2)CC1	binding, competition with immobilised ligand	1 µM	93%
CN(C)c1nccc(-c2cnc3ncccn23)n1	binding	1 µM	100%
CNC(=O)[C@@H]1CC[C@@H](n2c(-c3ccc4cnccc4c3)nc3ccc(C(=O)NCc4cccc(C(N)=O)c4)cc32)C1	binding, competition with immobilised ligand	1 µM	100%
CN(C)c1ncnc(-c2ccc3nc(Nc4cc(CN5CCN(C(=O)CC(F)(F)F)CC5)ccn4)[nH]c3c2)c1Cl	cell-free assay, competition with immobilised ligand	1 µM	95%
COc1ccnn2ncc(-c3ccnc(N(C)C)n3)c12	binding	1 µM	100%
Cc1cc(NC(=O)c2cccc(S(F)(F)(F)(F)F)c2)cc(-n2ccn3nc(-c4cccnc4)cc23)c1	cell-free assay, competition with immobilised ligand	1 µM	100%
CN(c1nccc(-c2cnn3ncccc23)n1)C1CC1	binding	1 µM	82%
FC(F)(F)Oc1cccc(-c2cnc3ccc(-c4ccncc4)nn23)c1	cell-free assay, competition with immobilised ligand	5 µM	100%
O=C(c1ccc(Nc2ncc(Cl)c(-c3cc4ccccc4s3)n2)cc1)N1CCC(N2CCCC2)CC1	binding, competition with immobilised ligand	1 µM	60%
C=CC(=O)N1CCC(C(=O)NCC(=O)N2CCN(c3nc(-c4cnc(N)nc4C(F)F)nc(N4CCOCC4)n3)CC2)CC1	binding, competition with immobilised ligand	1 µM	100%
c1cnn2ncc(-c3ccnc(N4CCC45COC5)n3)c2c1	binding	1 µM	88%
CCN1CCN(Cc2ccc(C(=O)Nc3ccc(C)c(Oc4ccc5c(c4)CC(=O)N5)c3)cc2C(F)(F)F)CC1	binding, competition with immobilised ligand	1 µM	94%
COc1cc(-c2cn(C3CCc4c(F)cccc4N(CC(F)(F)F)C3=O)nn2)ccc1-n1cnc(C)c1 (centres unmarked)	cell-free assay, competition with immobilised ligand	1 µM	93%
O=C(Nc1c[nH]nc1C(=O)NC1CCNCC1)c1cc(F)cc(F)c1	binding, competition with immobilised ligand	1 µM	100%
O=C(O)c1cc(-c2ccc(C3CCNCC3)cc2)c2ccc(-c3ccc(C(F)(F)F)cc3)cc2c1	cell-free assay, competition with immobilised ligand	1 µM	88%
N[C@H]1CCN(c2nccc(-c3cnn4ncccc34)n2)C1	binding	1 µM	100%
O=C(NCCCC1CCCCC1)c1ccc(CNC(=O)c2cnn(-c3ccccc3)c2C(F)(F)F)cc1	cell-free assay, competition with immobilised ligand	0.1 µM	100%
C[C@H]1CCN(c2nccc(-c3cnn4ncccc34)n2)C1	binding	1 µM	100%
O=C(O)[C@@H]1[C@@H](Cn2nnc3ccccc3c2=O)CC[C@H]1C(=O)c1ccc(OCCC2CCOCC2)cc1	cell-free assay, competition with immobilised ligand	1 µM	90%
COc1cnc(Nc2cccc(S(N)(=O)=O)c2)nc1N1CCN(c2ccccc2)C(=O)C1	binding, competition with immobilised ligand	1 µM	90%
